Screens as filed in PubChem BioAssay.
PGC1a Ac signal: compounds raising PGC1a acetylation signal, primary screen, PGC1a modulator project, cell-based, U2OS, AlphaScreen, signal-increasing mode; overnight; activation, % at 15.6 µM; hit rate 0.21% among 350,000;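 active means every replicate reaching activation of at least 50%, whatever the mean replicate activation; inconclusive means replicates that disagree or another doubt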;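 further: hits raise the AlphaScreen acetylation signal above neutral controls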
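Test system: U2OS cells expressing flag-PGC1a plus GCN5; Amount: 7000 U2OS cells per well; Compound: single test concentration per compound; Incubation: compound overnight at 37 °C, each detection step 1 h RT; Signal: AlphaScreen lysate read.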
Hep G6PC suppr: suppressors of forskolin-stimulated G6PC mRNA, dose response, PGC-1a acetylation activator project, cell-based, hepatocytes, RT-qPCR, cherry-picked samples | G6PC suppression (normalized activity, % of positive control; higher = more suppression), % at 26 µM | shares compounds with PGC1a Ac signal | AID 743463, 2014 | primary mouse hepatocytes | 240 tested, under 10 active;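 active means dose curves showing G6PC suppression whose half-maximal dose is at most twice the top valid dose; inconclusive means flat curves with moderate negative activity, or unreliable fits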;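 further: G6PC expression relative to GAPDH housekeeping gene as delta delta Ct; 0% = median of neutral control wells and 100% = median of positive control wells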
PCK1 hep suppr: suppression of PCK1 mRNA in primary hepatocytes, dose response, PGC-1a acetylation activator project, cell-based, primary mouse hepatocytes, RT-qPCR, cherry-pick. 230 tested, under 10 active. PCK1 expression decrease, unspecified at 26 µM. AID 743465, 2014. shares compounds with PGC1a Ac signal. forskolin-stimulated;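 active means compounds lowering PCK1 expression whose fitted half-maximal concentration is at most twice the top tested dose; inconclusive means flat fit with moderate opposite-direction effect, or poor fit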;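 further: values are delta delta Ct of PCK1 relative to GAPDH; higher delta delta Ct means lower PCK1 expression so positive values indicate hits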
PGC1a hep suppr: suppression of PGC-1a mRNA in primary hepatocytes, dose response, PGC-1a acetylation activator project, cell-based, primary mouse hepatocytes, RT-qPCR, cherry-pick; shares compounds with PGC1a Ac signal; PGC-1a mRNA qPCR, forskolin; top dose 26 µM; max activity (PGC-1a expression decrease), %; 240 tested, under 10 active; AID 743467, 2014;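 active means compound lowering PGC-1a expression with fitted half-maximal concentration at most twice its top tested dose; inconclusive means flat curve with moderate opposite-direction effect, or poor fit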;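 further: 0% = neutral control wells median and 100% = positive control wells median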
* = called active by the depositor; i = inactive; u = inconclusive; x = no result shown; [ ] = remark or other dose. These entries were drawn from the full list.

SMILES	PGC1a Ac signal	Hep G6PC suppr	PCK1 hep suppr	PGC1a hep suppr
CC(Nc1ccccc1)c1cc(Cl)ccc1O (centres undefined)	-48	x	x	x
O=C1/C(=C\c2ccco2)SC(=S)N1Cc1ccccc1	-41	x	x	x
O=C(C[C@H]1CC[C@@H](NC(=O)c2ccccc2)[C@H](CO)O1)Nc1ccc(-c2ccccc2)cc1	-44	x	x	x
CCCCCCCCCSc1n[nH]c(N)n1	-25	x	x	x
COc1cccc(-c2csc(N3CCN(C(=S)Nc4ccccc4Cl)CC3)n2)c1	67*	x	x	x
O=C(Nc1ccc(-c2noc(CCc3ccccc3)n2)cc1)c1cccnc1	131*	28	2.8	-18
Cc1cccc(N2C(=O)C(Cl)=C(N3CCOCC3)C2=O)c1	-81	x	x	x
COc1cc(O)c(C(CC(=O)N2CCOCC2)c2ccc(N(C)C)cc2)c(OC)c1 (centres undefined)	-49	x	x	x
C[C@H](CO)N1C[C@H](C)[C@H](CN(C)S(=O)(=O)c2cn(C)cn2)OCCCC[C@H](C)Oc2ccc(NC(=O)Nc3cccc4ccccc34)cc2C1=O	-52	x	x	x
CCCc1cc2c(cc1N(C)S(=O)(=O)c1ccccc1)OCO2	u	18	152	117
O=C(C(Cc1ccccc1)n1cccc1)N1CCN(c2ccccc2)CC1 (centres undefined)	u	-81	-4.9	29
CC(C)CCCCCCCCCCCCC(=O)NCC(=O)NC1C(O)C(O)C(Nc2ncnc3nc[nH]c23)OC1C(O)CO (centres undefined)	-96	x	x	x
COC(=O)C[C@@H]1C[C@H]2c3cc(NC(=O)Nc4ccc(C(F)(F)F)cc4)ccc3O[C@H]2[C@H](CO)O1	u	6[23.5 µM]	-9.5[23.5 µM]	25
COc1ccc(CC(CC(=O)O)C(=O)Nc2ccc(OC)cc2)cc1 (centres undefined)	50*	x	x	x
COc1ccc(OC)c(NC(=O)CSc2nnc(-c3cccnc3)s2)c1	85*	-9	-11	55
COc1cc(NC(=O)NCc2ccco2)ccc1-c1ccc(NC(=O)NCc2ccco2)cc1OC	-48	x	x	x
CC(C)C(NC(=O)c1ccc(C(C)(C)C)cc1)C(=O)O (centres undefined)	-53	x	x	x
C[C@H](CO)N1C[C@H](C)[C@@H](CN(C)Cc2ccccc2F)Oc2ncc(Br)cc2C1=O	-64	x	x	x
C[C@@H]1CN([C@H](C)CO)C(=O)c2c(c3ccccc3n2C)-c2ccccc2CO[C@@H]1CN(C)C(=O)Nc1ccc2c(c1)OCO2	u	9	78	u
COc1ccc(C(NC(=O)c2c(F)c(F)c(F)c(F)c2F)c2ccccc2)cc1 (centres undefined)	-85	x	x	x
Cc1cc(C)cc(C(=O)Nc2ccc3[nH]c(=O)[nH]c3c2)c1	-48	x	x	x
C[C@@H]1CN([C@H](C)CO)C(=O)c2cccc(NC(=O)C3CCCCC3)c2O[C@@H]1CN(C)CC1CCCCC1	-55	x	x	x
C=C[C@H]1C(C(=O)OCC)=CC[C@@H](c2ccccc2)N1S(=O)(=O)c1ccc(C)cc1	u	-62	u	57
O=C(Cc1ccccc1)Nc1nc(-c2ccc(F)c(F)c2)cs1	62*	70	59	83
Cc1ccc(S(=O)(=O)OCCC2=CC(=O)CCN2Cc2ccccc2)cc1	-63	x	x	x
SMILES	PGC1a Ac signal	Hep G6PC suppr	PCK1 hep suppr	PGC1a hep suppr
COC(=O)CSc1nc(-c2ccccc2)cc(-c2ccco2)c1C#N	67*	-4	-9.5	51
CCC(=O)N1C[C@H](C)[C@H](OC)CN(C)C(=O)c2cc(NC(=O)c3cnccn3)ccc2OC[C@@H]1C	-41	x	x	x
O=C(CNC(=O)c1sc2ccccc2c1Cl)NCc1ccccc1	-52	x	x	x
CCCCC(=O)Nc1ccc(NC(=O)c2cccs2)cn1	-49	x	x	x
Cc1cccc(Oc2nccc(C(F)(F)F)c2C(=O)Nc2ccc(F)cc2F)c1	-85	x	x	x
C[C@H]1CN([C@@H](C)CO)S(=O)(=O)c2ccc(Br)cc2O[C@H]1CN(C)S(C)(=O)=O	-107	x	x	x
CC12CCC(C1)C(C)(C)C2NS(=O)(=O)c1ccc(F)cc1 (centres undefined)	u	19	x	u
Clc1ccc(-c2csc(N3CCSCC3)n2)cc1	-45	-18	-17	29
CC(=O)Nc1ccc(C(=O)OC2CCOC2=O)cc1 (centres undefined)	-47	x	x	x
C[C@@H]1CN([C@@H](C)CO)C(=O)CCCn2cc(nn2)CO[C@H]1CN(C)Cc1ccncc1	-51	x	x	x
CCN(CC)CCOc1ccc(/C(=C(\Cl)c2ccccc2)c2ccccc2)cc1	80*	x	x	x
O=C(C[C@H]1CC[C@H](NC(=O)NC2CCCCC2)[C@H](CO)O1)NCc1ccc(Cl)cc1	-54	x	x	x
COc1ccccc1C(=O)Oc1cc(N)n(S(=O)(=O)c2ccc(C)cc2)n1	-42	x	x	x
O=C(Cc1ccccc1)Nc1ccc(NC(=O)c2cccs2)cc1	312*	43	3.3	42
